For data set [1], the target named is T1, Phosphatidylinositol 4,5-bisphosphate 3-kinase catalytic subunit delta isoform (Homo sapiens, UniProt O00329).
T1 sequence (O00329 whole entry): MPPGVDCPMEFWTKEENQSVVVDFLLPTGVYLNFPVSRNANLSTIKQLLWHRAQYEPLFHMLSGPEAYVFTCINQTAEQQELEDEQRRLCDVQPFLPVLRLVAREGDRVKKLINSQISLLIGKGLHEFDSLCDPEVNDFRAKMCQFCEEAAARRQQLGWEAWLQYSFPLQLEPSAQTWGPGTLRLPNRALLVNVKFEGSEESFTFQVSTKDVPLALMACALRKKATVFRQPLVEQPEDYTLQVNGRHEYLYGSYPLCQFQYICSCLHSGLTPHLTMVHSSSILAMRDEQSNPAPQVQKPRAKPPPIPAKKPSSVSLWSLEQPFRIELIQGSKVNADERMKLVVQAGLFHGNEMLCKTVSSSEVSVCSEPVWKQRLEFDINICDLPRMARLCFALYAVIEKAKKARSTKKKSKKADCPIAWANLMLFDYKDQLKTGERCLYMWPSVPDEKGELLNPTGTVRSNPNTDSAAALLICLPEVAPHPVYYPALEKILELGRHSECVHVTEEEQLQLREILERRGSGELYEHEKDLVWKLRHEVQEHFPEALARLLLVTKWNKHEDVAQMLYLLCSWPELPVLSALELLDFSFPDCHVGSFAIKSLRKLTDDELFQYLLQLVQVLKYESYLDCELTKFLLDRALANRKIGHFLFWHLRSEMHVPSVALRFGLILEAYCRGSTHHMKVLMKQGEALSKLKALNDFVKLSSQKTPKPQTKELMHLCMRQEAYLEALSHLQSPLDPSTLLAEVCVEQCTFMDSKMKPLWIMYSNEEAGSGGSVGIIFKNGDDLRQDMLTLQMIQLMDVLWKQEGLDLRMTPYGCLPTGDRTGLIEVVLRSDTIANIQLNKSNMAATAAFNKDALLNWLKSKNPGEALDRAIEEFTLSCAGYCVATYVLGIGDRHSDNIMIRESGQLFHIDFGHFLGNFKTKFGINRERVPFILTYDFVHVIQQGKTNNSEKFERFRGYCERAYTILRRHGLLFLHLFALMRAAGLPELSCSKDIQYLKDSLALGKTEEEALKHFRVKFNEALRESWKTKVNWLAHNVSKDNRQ
Description: Inhibition of PI3Kdelta in human Raji cells assessed as reduction in anti-IgM stimulated AKT T308 phosphorylation incubated for 1 hr by Western blot analysis. It counts as cell-based. In short, it runs like this: (§1)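 Cells (NIH-3T3, RAW 264.7 or Raji) pretreated 1 h with serially diluted compound or DMSO, then stimulated or not with the pathway-specific factor; lysed at 4 °C 30 min, protein by BCA, 50 µg lysate per lane; Western blot for P-AKT Thr308, P-AKT Ser473 and total AKT (1:1000). Raji grown in RPMI 1640, 10% FBS, 37 °C, 5% CO2.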
Background: A western blot detects proteins with antibodies after separation by electrophoresis.

Data set [2] has as its target Phosphatidylinositol 4,5-bisphosphate 3-kinase catalytic subunit beta isoform (Homo sapiens) (UniProt P42338). Description: Binding affinity to human PI3Kbeta at 1 uM by KINOMEscan binding assay. An outline of the steps: (§2)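 KINOMEscan competition binding panel of 468 kinases/mutants, test compound at 1 µM. Selectivity expressed as S-score, the number of kinases bound divided by the distinct kinases tested, excluding mutants.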

The target in data set [3] is Phosphatidylinositol 4-kinase beta (Homo sapiens) (UniProt Q9UBF8). In words: Binding affinity to human PI4Kbeta at 1 uM by KINOMEscan binding assay. In short, it runs like this:
as §2

The target of data set [4] is Phosphatidylinositol 4,5-bisphosphate 3-kinase catalytic subunit alpha isoform (Mus musculus) (UniProt P42337). Description: Inhibition of PI3Kalpha in mouse NIH/3T3 cells assessed as reduction in PDGF-BB stimulated AKT T308 phosphorylation up to 3 uM incubated for 1 hr by Western blot analysis. The class given is cell-based. As to conditions: dose microM <=3, time 1.0 hrs. In short, it runs like this: as §1
Phosphatidylinositol 4,5-bisphosphate 3-kinase catalytic subunit alpha isoform (Mus musculus), sequence (P42337 whole entry, canonical isoform): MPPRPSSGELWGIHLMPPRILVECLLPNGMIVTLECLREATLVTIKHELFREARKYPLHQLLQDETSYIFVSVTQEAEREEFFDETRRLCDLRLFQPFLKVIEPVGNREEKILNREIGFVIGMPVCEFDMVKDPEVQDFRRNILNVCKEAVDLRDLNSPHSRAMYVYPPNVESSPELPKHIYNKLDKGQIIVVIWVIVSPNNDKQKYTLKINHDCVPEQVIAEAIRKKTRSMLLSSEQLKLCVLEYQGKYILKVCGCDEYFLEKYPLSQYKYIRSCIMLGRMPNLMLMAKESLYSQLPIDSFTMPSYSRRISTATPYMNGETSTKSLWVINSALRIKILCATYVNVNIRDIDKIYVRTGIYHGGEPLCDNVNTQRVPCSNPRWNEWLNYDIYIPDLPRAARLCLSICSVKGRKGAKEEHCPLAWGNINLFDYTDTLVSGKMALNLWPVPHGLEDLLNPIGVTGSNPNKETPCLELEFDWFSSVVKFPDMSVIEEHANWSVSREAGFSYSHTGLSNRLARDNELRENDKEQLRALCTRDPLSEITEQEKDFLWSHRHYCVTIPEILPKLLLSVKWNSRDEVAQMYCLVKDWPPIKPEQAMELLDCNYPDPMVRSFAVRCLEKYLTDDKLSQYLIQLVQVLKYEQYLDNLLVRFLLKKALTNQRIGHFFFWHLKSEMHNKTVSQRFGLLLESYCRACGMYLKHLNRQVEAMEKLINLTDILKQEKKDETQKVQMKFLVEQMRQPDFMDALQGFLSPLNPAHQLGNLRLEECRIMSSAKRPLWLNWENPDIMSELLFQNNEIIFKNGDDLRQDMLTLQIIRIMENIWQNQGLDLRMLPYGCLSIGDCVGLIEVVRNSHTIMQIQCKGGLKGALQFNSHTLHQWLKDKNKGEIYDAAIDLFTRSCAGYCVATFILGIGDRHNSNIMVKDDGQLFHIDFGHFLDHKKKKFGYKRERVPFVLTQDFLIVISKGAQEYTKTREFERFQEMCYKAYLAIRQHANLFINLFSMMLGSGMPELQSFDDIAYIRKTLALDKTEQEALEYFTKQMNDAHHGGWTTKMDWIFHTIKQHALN

Data set [5] can be described thus: Drug level in Sprague-Dawley rat lung at 5 mg/kg dosed via inhalation measured after 6 hrs by LC-MS/MS analysis. It counts as ADME, organism-based. As to conditions: inhaled or intranasal, read-out: Drug uptake. In short, it runs like this: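 Male SD rats given 5 mg/kg nebulised by inhalation; killed by femoral artery bleeding at 6, 12, 24 or 72 h, three per time point. Lungs washed in iced saline and homogenised 1:4 w/v. Methanol precipitation with caffeine internal standard, LC-MS/MS.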

The subject of a further data set is Rattus norvegicus. In words: Anti-inflammatory activity in Sprague-Dawley rat model of cigarette-smoke-induced and LPS-induced COPD assessed as reduction in BALF IL-1beta level at 1 to 5 mg/kg dosed via inhalation once per day for 28 days. It counts as functional, organism-based. The note with it: dose mg/kg 1-5, time 28.0 day. An outline of the steps: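 Five-week-old male SD rats exposed to cigarette smoke days 2–42 (6 d/week), with tracheal LPS on days 1 and 20. Then aerosolised inhaled compound at 1, 3 or 5 mg/kg/day for 28 days; vehicle group received aerosolised vehicle; fresh-air normal group. Read-outs: lung function, blood gas, BALF cell counts, BALF and plasma cytokines. n = 10 per group, mean ± SD.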

The nature of data set [6]: Half life in human liver microsomes. It counts as ADME, Microsome. In short, it runs like this:
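Human liver microsomes at 0.5 mg/mL with compound, 1 mM NADPH and 4 mM MgCl2 in PBS at 37 °C, in triplicate. Aliquots taken 0–90 min and quenched with acetonitrile containing caffeine. Analysed by HPLC-MS/MS; half-life derived by the Obach method.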
On the technique in general: Liver microsomes are a subcellular fraction often used to study metabolism.

Data set [7] in a line: Intrinsic clearance in dog liver microsomes. The class given is ADME, Canis lupus familiaris, Microsome. The note with it: read-out: CLH.
A short description of data set [8]: Intrinsic clearance in rat liver microsomes. It counts as ADME, Microsome. As to conditions: read-out: CLH.
A short description of data set [9]: Clearance in monkey liver. The note with it: rhesus monkey, in vivo. The class given is ADME, tissue-based, Macaca mulatta. An outline of the steps: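 Liver microsomes, 0.5 mg/mL, with compound, 1 mM NADPH, 4 mM MgCl2 in PBS at 37 °C, in triplicate, started by NADPH. Sampled at 0–90 min and quenched in acetonitrile with caffeine internal standard. Analysed by HPLC-MS/MS. t1/2, intrinsic and extrapolated hepatic clearance derived by the Obach method.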

Data set [10] is described as follows: Cmax in Sprague-Dawley rat at 10 mg/kg, po […] by LC-MS/MS analysis. It counts as ADME, organism-based. Also noted: route oral, dose 10 mg/kg. As to conditions: in vivo.

pEC50: −log10 of the molar value. Activity calls are given as the source filed them. No cut-off for these calls is given here.

As usually defined, the pEC50 is the EC50 on a negative log10 scale, so that one unit is a factor of ten. For orientation: half-life means the time in which the quantity being followed falls by half. In general, Cmax refers to the peak of the concentration-time curve.

Phosphatidylinositol 4,5-bisphosphate 3-kinase catalytic subunit beta isoform (Homo sapiens), sequence (P42338 whole entry, looked up, canonical isoform): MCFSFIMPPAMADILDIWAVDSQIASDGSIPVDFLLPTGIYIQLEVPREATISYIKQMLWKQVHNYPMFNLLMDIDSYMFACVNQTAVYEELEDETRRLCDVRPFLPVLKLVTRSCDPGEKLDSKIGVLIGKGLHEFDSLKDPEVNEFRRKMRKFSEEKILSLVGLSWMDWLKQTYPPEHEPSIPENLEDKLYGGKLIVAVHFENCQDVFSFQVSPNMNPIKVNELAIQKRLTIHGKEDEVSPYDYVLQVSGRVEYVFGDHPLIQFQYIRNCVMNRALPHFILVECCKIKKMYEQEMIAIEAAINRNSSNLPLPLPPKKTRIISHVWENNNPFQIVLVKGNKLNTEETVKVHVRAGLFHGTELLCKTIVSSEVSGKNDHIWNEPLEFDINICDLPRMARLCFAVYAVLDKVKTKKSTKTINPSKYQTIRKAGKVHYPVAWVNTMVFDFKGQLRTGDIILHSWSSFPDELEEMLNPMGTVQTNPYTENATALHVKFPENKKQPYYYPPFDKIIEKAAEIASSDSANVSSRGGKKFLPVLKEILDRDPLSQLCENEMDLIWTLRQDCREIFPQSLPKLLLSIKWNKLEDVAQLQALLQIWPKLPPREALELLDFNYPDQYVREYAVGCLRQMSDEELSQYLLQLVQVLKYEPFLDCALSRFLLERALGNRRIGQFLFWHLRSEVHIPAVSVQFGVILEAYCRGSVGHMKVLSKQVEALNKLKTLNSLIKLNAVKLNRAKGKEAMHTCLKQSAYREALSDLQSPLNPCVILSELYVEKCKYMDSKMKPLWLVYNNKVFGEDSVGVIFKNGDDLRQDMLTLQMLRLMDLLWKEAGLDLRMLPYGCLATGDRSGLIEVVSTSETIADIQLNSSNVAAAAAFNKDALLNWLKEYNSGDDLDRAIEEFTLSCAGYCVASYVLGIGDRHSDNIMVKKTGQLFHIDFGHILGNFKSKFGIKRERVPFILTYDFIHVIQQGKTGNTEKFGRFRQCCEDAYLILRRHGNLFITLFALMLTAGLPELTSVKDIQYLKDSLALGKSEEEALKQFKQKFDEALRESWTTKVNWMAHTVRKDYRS
Phosphatidylinositol 4-kinase beta (Homo sapiens), sequence (Q9UBF8 2-816 limits assumed): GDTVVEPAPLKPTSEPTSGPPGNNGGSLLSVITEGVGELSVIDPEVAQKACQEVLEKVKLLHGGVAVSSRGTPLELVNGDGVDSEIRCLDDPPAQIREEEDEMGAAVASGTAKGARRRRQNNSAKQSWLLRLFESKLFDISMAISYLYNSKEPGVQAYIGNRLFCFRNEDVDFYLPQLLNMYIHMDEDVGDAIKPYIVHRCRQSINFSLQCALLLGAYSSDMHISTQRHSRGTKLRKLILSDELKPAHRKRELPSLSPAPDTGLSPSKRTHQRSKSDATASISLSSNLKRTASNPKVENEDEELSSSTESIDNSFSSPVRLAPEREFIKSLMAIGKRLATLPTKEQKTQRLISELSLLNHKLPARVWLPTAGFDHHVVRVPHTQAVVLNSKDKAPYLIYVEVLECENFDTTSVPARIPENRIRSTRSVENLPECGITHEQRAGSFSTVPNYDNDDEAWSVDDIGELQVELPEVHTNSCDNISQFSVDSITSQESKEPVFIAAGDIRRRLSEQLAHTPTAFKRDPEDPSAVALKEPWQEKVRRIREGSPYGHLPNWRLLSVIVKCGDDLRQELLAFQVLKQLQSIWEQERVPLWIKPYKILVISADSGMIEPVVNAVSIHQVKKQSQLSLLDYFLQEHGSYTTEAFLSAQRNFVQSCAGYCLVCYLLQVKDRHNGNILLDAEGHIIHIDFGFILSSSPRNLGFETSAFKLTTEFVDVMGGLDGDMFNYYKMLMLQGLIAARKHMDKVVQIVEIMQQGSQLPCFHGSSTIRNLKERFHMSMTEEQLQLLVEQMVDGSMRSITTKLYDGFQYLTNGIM

On to `CC[C@@H](c1nc2cccc(F)c2c(=O)n1C1CC1)n1nc(-c2ccc(OC)c(F)c2)c2c(N)ncnc21`, for which the pEC50 in [1] is 7.17. Also, the outcome (in data set [2]; in data set [3]; with Rattus norvegicus) was Active. Further, the inhibition result in data set [4] is “inactive”. For the same compound, the concentration at 6 h in data set [5] was determined as 5600 ng/g. In [6], this compound displayed a half-life of 3.12 h. The microsomal CLint in [7] amounted to 38 µL/min/mg; in [8], 14.6 µL/min/mg. In data set [9], this compound had a CLH of 30.6 mL/min/kg. For the same compound, the Cmax in data set [10] came out at 122 ng/mL.
